Assay results from ChEMBL document CHEMBL3396953, “Design, synthesis and biological evaluation of a class of bioisosteric oximes of the novel dual peroxisome proliferator-activated receptor α/γ ligand LT175” (Eur J Med Chem, 2015).
Active and inactive are the calls of the source. The calls are words filed in the database; no cut-off is given here.

Tests used:
Assay type in all cases: cell-based
[1] = biological target: T1, Peroxisome proliferator-activated receptor gamma (Homo sapiens, UniProt P37231); experiment: Agonist activity at GAL4-DNA binding domain fused human PPARgamma ligand binding domain expressed in human HepG2 cells assessed as receptor transactivation incubated for 20 hrs by luciferase reporter gene assay
T1 sequence (P37231 whole entry): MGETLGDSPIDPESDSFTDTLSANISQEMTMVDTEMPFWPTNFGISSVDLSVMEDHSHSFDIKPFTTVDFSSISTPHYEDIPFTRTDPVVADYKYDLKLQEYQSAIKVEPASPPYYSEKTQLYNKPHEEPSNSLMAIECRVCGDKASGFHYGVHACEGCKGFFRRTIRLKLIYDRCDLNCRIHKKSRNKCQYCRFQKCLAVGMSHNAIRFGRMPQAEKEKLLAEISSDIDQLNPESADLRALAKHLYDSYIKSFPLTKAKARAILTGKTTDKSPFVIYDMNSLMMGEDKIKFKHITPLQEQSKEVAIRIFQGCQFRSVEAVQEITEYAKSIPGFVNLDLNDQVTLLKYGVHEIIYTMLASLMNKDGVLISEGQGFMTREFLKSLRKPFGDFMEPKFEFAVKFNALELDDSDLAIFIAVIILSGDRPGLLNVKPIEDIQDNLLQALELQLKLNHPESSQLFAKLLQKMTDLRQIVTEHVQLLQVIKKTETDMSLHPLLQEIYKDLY

[2] = biological target: T2, Peroxisome proliferator-activated receptor alpha (Homo sapiens, UniProt Q07869); experiment: Agonist activity at GAL4-DNA binding domain fused human PPARalpha ligand binding domain expressed in human HepG2 cells assessed as receptor transactivation incubated for 20 hrs by luciferase reporter gene assay
T2 sequence (Q07869 whole entry): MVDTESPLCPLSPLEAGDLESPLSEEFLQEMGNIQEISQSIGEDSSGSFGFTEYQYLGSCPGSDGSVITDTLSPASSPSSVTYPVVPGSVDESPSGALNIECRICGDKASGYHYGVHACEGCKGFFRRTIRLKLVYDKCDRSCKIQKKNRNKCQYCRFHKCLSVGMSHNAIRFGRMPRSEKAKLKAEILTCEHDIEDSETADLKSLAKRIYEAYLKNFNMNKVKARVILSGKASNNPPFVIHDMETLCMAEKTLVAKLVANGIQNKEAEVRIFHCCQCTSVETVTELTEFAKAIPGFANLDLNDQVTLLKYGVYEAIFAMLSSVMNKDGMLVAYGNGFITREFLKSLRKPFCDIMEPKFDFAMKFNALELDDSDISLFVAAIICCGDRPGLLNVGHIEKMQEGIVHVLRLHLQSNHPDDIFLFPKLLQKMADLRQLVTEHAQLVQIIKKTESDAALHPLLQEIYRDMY
Summary of the method: (§1)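 GAL4-PPARα-LBD chimera transiently expressed in HepG2 cells; 10⁵ cells/well seeded in triplicate, calcium-phosphate transfection after 24 h with GAL4-PPARα-LBD plasmid (30 ng), pGAL5TKpGL3 reporter (100 ng) and pCMVβgal (250 ng). Transfections repeated at least twice.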

[3] = biological target: T3, Peroxisome proliferator-activated receptor alpha (Homo sapiens) (UniProt Q07869); experiment: Agonist activity at GAL4-DNA binding domain fused human PPARalpha ligand binding domain expressed in human HepG2 cells assessed as receptor transactivation incubated for 20 hrs by luciferase reporter gene assay relative to Wy-14,643
T3 sequence (whole entry): T2 sequence (Q07869 whole entry)
Summary of the method: as §1, with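 “ng). Efficacy expressed as percentage of maximum fold induction obtained with reference agonist Wy-14,643.” for “ng).”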

[4] = biological target: T4, PPAR alpha/gamma (Homo sapiens) (UniProt P37231+Q07869); experiment: Agonist activity at PPARalpha/PPARgamma in human […] cells assessed as increase in ANGPTL4 gene expression at 25 uM incubated for 1 day by quantitative PCR method relative to untreated control
Summary of the method: (§2)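 HepaRG cells grown two weeks in William's E medium with 10% FCS, insulin, glutamine and hydrocortisone, then two weeks more with 2% DMSO. Hepatocyte-like cells detached by mild trypsinization and seeded at 2.6 × 10⁴ cells/cm². After 24 h they were starved 16 h without DMSO/FCS, then exposed 24 h to ligand. Total RNA assayed by real-time qPCR; vehicle-treated control set to 1; duplicate samples; two-way ANOVA with Bonferroni.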

[5] = biological target: T4, PPAR alpha/gamma (Homo sapiens); experiment: Agonist activity at PPARalpha/PPARgamma in human […] cells assessed as increase in HMGCS2 gene expression at 25 uM incubated for 1 day by quantitative PCR method relative to untreated control; summary of the method: as §2
[6] = biological target: T4, PPAR alpha/gamma (Homo sapiens); experiment: Agonist activity at PPARalpha/PPARgamma in human […] cells assessed as increase in CD36 gene expression at 25 uM incubated for 1 day by quantitative PCR method relative to untreated control; summary of the method: as §2
[7] = biological target: T4, PPAR alpha/gamma (Homo sapiens); experiment: Agonist activity at PPARalpha/PPARgamma in human […] cells assessed as increase in FABP4 gene expression at 25 uM incubated for 1 day by quantitative PCR method relative to untreated control; summary of the method: as §2
[8] = biological target: T4, PPAR alpha/gamma (Homo sapiens); experiment: Agonist activity at PPARalpha/PPARgamma in human […] cells assessed as increase in CPT1A gene expression at 25 uM incubated for 1 day by quantitative PCR method relative to untreated control; summary of the method: as §2
[9] = biological target: T4, PPAR alpha/gamma (Homo sapiens); experiment: Agonist activity at PPARalpha/PPARgamma in human […] cells assessed as increase in FABP1 gene expression at 25 uM incubated for 1 day by quantitative PCR method relative to untreated control; summary of the method: as §2

SMILES | EC50 ([1]; read-out: EC50) [µM] | EC50 ([2]; read-out: EC50) [µM] | Emax [3] | other results
O=C(O)[C@H](Cc1ccccc1)Oc1ccc(/C=N/O)cc1 | 28 | 5.5 | 98% | –
O=C(O)[C@H](Cc1ccccc1)Oc1ccc(-c2ccccc2)cc1 | – | – | 100% | –
O=C(O)C(Cc1ccccc1)Oc1ccc(/C=N/O)cc1 (racemic) | 43 | 7.75 | 91% | –
CO/N=C/c1ccc(OC(Cc2ccccc2)C(=O)O)cc1 (racemic) | 12.8 | 7.8 | 101% | –
CCCO/N=C/c1ccc(OC(Cc2ccccc2)C(=O)O)cc1 (racemic) | 7.9 | 7.3 | 96% | –
CCCCCCCO/N=C/c1ccc(OC(Cc2ccccc2)C(=O)O)cc1 (racemic) | – | – | – | EC50 ([2]; hepg2): Not Active
O=C(O)C(Cc1ccccc1)Oc1ccc(/C=N/OCc2ccccc2)cc1 (racemic) | 2.1 | 6.8 | 58% | –
O=C(O)C(Cc1ccccc1)Oc1ccc(/C=N/OCCc2ccccc2)cc1 (racemic) | 1.8 | 2.2 | 48% | –
Cc1cccc(Nc2cc(Cl)nc(SCC(=O)O)n2)c1C [PIRINIXIC ACID] | – | – | – | EC50 ([1]; hepg2): Not Active
CN(CCOc1ccc(CC2SC(=O)NC2=O)cc1)c1ccccn1 (stereo unspecified) [ROSIGLITAZONE] | – | – | inactive | EC50 ([2]; hepg2): Not Active

More lines, main results first:

EC50 ([1]; read-out: EC50) [µM] | EC50 ([2]; read-out: EC50) [µM] | Emax [3] | SMILES | other results
3.8 | 3.8 | 91% | CCCO/N=C/c1ccc(O[C@@H](Cc2ccccc2)C(=O)O)cc1 | Activity [4]: Active; Activity [5]: Active; Activity [6]: Active; fold change (FC) [7]: 50; fold change (FC) [8]: 2; Activity [9]: Active
3.65 | 3.9 | 68% | CCCCO/N=C/c1ccc(OC(Cc2ccccc2)C(=O)O)cc1 (racemic) | –
5.6 | 4.2 | 63% | CC(C)O/N=C/c1ccc(OC(Cc2ccccc2)C(=O)O)cc1 (racemic) | –
4.5 | 3.8 | 52% | CC(C)CO/N=C/c1ccc(OC(Cc2ccccc2)C(=O)O)cc1 (racemic) | –
1.25 | 1.4 | 24% | O=C(O)C(Cc1ccccc1)Oc1ccc(/C=N/OCCCc2ccccc2)cc1 (racemic) | –
9.4 | 5.2 | 68% | C/C(=N\O)c1ccc(OC(Cc2ccccc2)C(=O)O)cc1 (racemic) | –
12.4 | 1.2 | 78% | O=C(O)C(Cc1ccccc1)Oc1ccc(/C(=N/O)c2ccccc2)cc1 (racemic) | –
1 | 2.1 | 24% | CCCO/N=C(\c1ccccc1)c1ccc(OC(Cc2ccccc2)C(=O)O)cc1 (racemic) | –
0.68 | 0.22 | 59% | CCCO/N=C(/c1ccccc1)c1ccc(OC(Cc2ccccc2)C(=O)O)cc1 (racemic) | –
